In series [1] the test system is Mycobacterium tuberculosis. Kind of series: Antimicrobial activity against Mycobacterium tuberculosis H37Rv at 6.25 ug/ml by alamar blue assay. The class given is functional. In a few lines:
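M. tuberculosis H37Rv (ATCC 27294) tested in the TAACF screening program by microplate Alamar Blue assay (MABA) at a single concentration of 6.25; read-out was percent growth inhibition.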
A general note: The colour change of resazurin is a common sign of viable cells or microbes.

The nature of series [2]: Cytotoxicity against HEK293 cells by MTT assay. The class given is cell-based. The settings on record: human, read-out: LC50 (the source's name). The method in brief: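 HEK-293 cells seeded at 12 000 cells/well in DMEM with 10% FCS at 37 °C, 5% CO₂. After 48 h, half the medium was renewed. Hydrochloride salts in 17% glycerine/33% DMSO/50% water were added; vehicle served as control. After 72 h, MTT was added for 3 h, then formazan was solubilised with 10% SDS/0.01 M HCl. A544 (reference 640 nm) was read, and LC50 came from a Boltzmann sigmoidal fit.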
For orientation: Tetrazolium assays rely on reduction of a dye to a coloured formazan, in cell work by metabolically active cells.

The subject of series [3] is Mycobacterium tuberculosis. Kind of series: Antimicrobial activity against Mycobacterium tuberculosis H37Rv by alamar blue assay. The format is functional. In a few lines:
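M. tuberculosis H37Rv (ATCC 27294) microplate Alamar Blue assay (MABA), run within the TAACF screening program.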

For orientation: inhibition means the change of the read-out against control, counted positive when it falls. A higher inhibition goes with strong suppression. What is called MIC is the smallest concentration in the dilution series that meets the test's criterion for growth inhibition. A lower MIC goes with greater potency.

Values after ≈ are worked out from the molar mass of the structure shown.

Turning to `Clc1ccc(C(OC2CCN(CCc3ccccc3)CC2)c2ccc(Cl)cc2)cc1`, in series [1], the inhibition at 6.25 µg/mL turned out to be 56%. Also, the CC50 in series [2] worked out at 17.3 µg/mL (≈ 39.2 µM).
`CC(C)[C@@H]1C[C@@H](OC(c2ccccc2)c2ccccc2)CCN1c1ccccc1` (relative stereo) had an inhibition at 6.25 µg/mL in series [1] of 7%. Further, the CC50 in series [2] was found to be 97.1 µg/mL (≈ 252 µM).
`CN1CCC(OC(c2ccccc2)c2ccccc2)CC1(C)C` (racemic) gave an inhibition at 6.25 µg/mL in series [1] of 18%. Besides, the CC50 in series [2] was found to be 105 µg/mL (≈ 338 µM).
On to `NNC(=O)c1ccncc1` [ISONIAZID], for which, in series [1], the inhibition at 6.25 µg/mL was over 99%. Moreover, in series [2], the CC50 is over 576 µg/mL.
In the same order, the values of `CC(C)[C@@H]1C[C@@H](OC(c2ccccc2)c2ccccc2)CCN1C` (relative stereo) are 12% and 69.4 µg/mL (≈ 215 µM).
The corresponding values for `CN1CCC(OC(c2ccc(Cl)cc2)c2ccc(Cl)cc2)CC1` are 65% and 25.5 µg/mL (≈ 72.7 µM).
In the same order, the values of `c1ccc(C(O[C@H]2CCN(c3ccccc3)[C@H](c3ccccc3)C2)c2ccccc2)cc1` (relative stereo) are 75% and 112 µg/mL (≈ 266 µM).
The compound `CC(C)[C@H]1C[C@@H](OC(c2ccccc2)c2ccccc2)CCN1c1ccccc1` (relative stereo) returned an inhibition at 6.25 µg/mL in series [1] of 36%. Moreover, the CC50 in series [2] was found to be 69.4 µg/mL (≈ 180 µM).
The corresponding values for `CC(C)[C@H]1C[C@@H](OC(c2ccccc2)c2ccccc2)CCN1CCc1ccccc1` (racemic) are 0% and 62.8 µg/mL (≈ 152 µM).
With `c1ccc(CCN2CCC(OC(c3ccccc3)c3ccccc3)CC2)cc1`, in series [1], the inhibition at 6.25 µg/mL was 8%. The CC50 in series [2] worked out at 14.9 µg/mL (≈ 40.2 µM).
The corresponding values for `CC(C)[C@H]1C[C@@H](OC(c2ccc(Cl)cc2)c2ccc(Cl)cc2)CCN1CCc1ccccc1` (racemic) are 0% and 76.5 µg/mL (≈ 158 µM).
The corresponding values for `c1ccc(C(O[C@H]2CCN(c3ccccc3)[C@@H](c3ccccc3)C2)c2ccccc2)cc1` (relative stereo) are 39% and 77.8 µg/mL (≈ 185 µM).
For `CC(C)[C@H]1C[C@@H](OC(c2ccccc2)c2ccccc2)CCN1C` (relative stereo), the inhibition at 6.25 µg/mL in series [1] was 68%. For the same compound, the CC50 in series [2] stood at 98.1 µg/mL (≈ 303 µM).
On to `CC(C)[C@H]1C[C@@H](OC(c2ccc(Cl)cc2)c2ccc(Cl)cc2)CCN1C` (racemic), for which, in series [1], 6.25 µg/mL produced 74% inhibition. Besides, the CC50 in series [2] came to 17.9 µg/mL (≈ 45.7 µM).
The corresponding values for `CC1(C)C[C@@H](OC(c2ccccc2)c2ccccc2)CCN1c1ccccc1` (racemic) are 3% and 65.1 µg/mL (≈ 175 µM).
On to `CN1CCC(OC(c2ccccc2)c2ccccc2)CC1.Cl` [DIPHENYLPYRALINE HYDROCHLORIDE], for which the inhibition at 6.25 µg/mL in series [1] was 5%. Besides, the MIC in series [3] is 64 µg/mL. In addition, the CC50 in series [2] was 108 µg/mL.

Values taken from ChEMBL document CHEMBL1149821, “Antimycobacterial activity of diphenylpyraline derivatives” (Eur J Med Chem, 2008).
